Measured values of several laboratories.
Lines come from different studies, so protocols differ.
MMP2: 72 kDa type IV collagenase (MMP2, Homo sapiens, UniProt P08253)
SETD7: Histone-lysine N-methyltransferase SETD7 (SETD7, Homo sapiens, UniProt Q8WTS6)
PRKCE: Protein kinase C epsilon type (PRKCE, Homo sapiens, UniProt Q02156)

Structure (SMILES) | target | observed | action | technique | tested at | inhibition [%]
CC(C)C[C@H](NC(=O)[C@H](Cc1ccccc1)NC(=O)c1cnccn1)B(O)O | Lysosomal protective protein (CTSA, Homo sapiens, UniProt P10619) | cell-free assay | inhibitor |  | 33 µM | 32.4
O=C(Nc1cccnn1)N1CCN([C@@H]2CCOc3cc(C(F)(F)F)ccc32)CC1 | Prostacyclin receptor (PTGIR, Homo sapiens, UniProt P43119) | cell-free assay |  |  | 20 µM | -15
COc1ccc(S(=O)(=O)N(CC(=O)NO)CC(C)C)cc1 | MMP2 | enzyme activity | inhibitor |  | 10 nM | 24
CC(C)=CCCC1(C)C=Cc2c(O)c3c(c(CC=C(C)C)c2O1)OC12C(=CC4CC1C(C)(C)OC2(C/C=C(/C)C(=O)O)C4O)C3=O (stereo not drawn) | SETD7 | cell-free assay |  |  | 10 µM | 11
CN(C)C(=O)COC(=O)Cc1ccc(OC(=O)c2ccc(NC(=N)N)cc2)cc1 | Ubiquitin carboxyl-terminal hydrolase isozyme L1 (UCHL1, Homo sapiens, UniProt P09936) | enzyme activity | inhibitor |  | 10 µM | 7
C#Cc1n[nH]c2c(-c3cn([C@@H](C)c4ccccc4)c(=O)[nH]c3=O)cc(F)cc12 | PRKCE | enzyme activity | inhibitor |  | 0.1 µM | 7.2
Nc1c(S(=O)(=O)O)cc(Nc2ccc(Nc3nc(Cl)nc(Nc4cccc(S(=O)(=O)O)c4)n3)c(S(=O)(=O)O)c2)c2c1C(=O)c1ccccc1C2=O | SETD7 | cell-free assay |  |  | 10 µM | 93
Cn1cc(-c2cc(F)cc(N3CCn4c(cc5c4CCCC5)C3=O)c2CO)cc(Nc2ccc(N3CCN(C4COC4)CC3)cn2)c1=O | G protein-coupled receptor kinase 5 (GRK5, Homo sapiens, UniProt P34947) | enzyme activity | inhibitor |  | 0.1 µM | 4
c1ccc(C(NCCNC(c2ccccc2)c2ccccc2)c2ccccc2)cc1 | Coagulation factor X (F10, Homo sapiens, UniProt P00742) | enzyme activity | inhibitor |  | 10 µM | -9
CCN(CC)CCCC[C@H](NC(=O)[C@H](CC(C)C)NC(=O)[C@H](C)NC(=O)[C@H](Cc1ccccc1)NC(=O)c1ccc(C(C)(C)C)cc1)C(=O)N[C@@H](CO)C(=O)OC | Galanin receptor type 2 (GALR2, Homo sapiens, UniProt O43603) | ligand displacement |  | radioligand | 10 µM | -21
N=C(N)c1ccc2cc(OC(=O)c3ccc(N=C(N)N)cc3)ccc2c1 | MMP2 | enzyme activity | inhibitor |  | 10 µM | 0
Cc1ncc(C)n2nc(/C=C/c3nc(N4CCCC4)cc(N4CCOCC4)n3)nc12 | MMP2 | enzyme activity | inhibitor |  | 10 µM | 3
Cn1cc(-c2cccc(N3CCc4c(sc5c4CC(C)(C)C5)C3=O)c2CO)cc(Nc2ccncn2)c1=O | G protein-coupled receptor kinase 6 (GRK6, Homo sapiens, UniProt P43250) | enzyme activity | inhibitor |  | 1 µM | -1
CCOC(=O)c1ccc(OC(=O)CCCCCNC(=N)N)cc1 | MMP2 | enzyme activity | inhibitor |  | 10 µM | 26
C#Cc1n[nH]c2c(-c3cn(C(C)c4ccccn4)c(=O)[nH]c3=O)cc(F)cc12 (stereo not drawn) | PRKCE | enzyme activity | inhibitor |  | 1 µM | 3.8
